For 97 molecules, cytotoxicity results are on record in ChEMBL document CHEMBL4513216, “Probing the Open Global Health Chemical Diversity Library for Multistage-Active Starting Points for Next-Generation Antimalarials” (ACS Infect Dis, 2020).

A short description of the data set: Toxicity liver stage against HepG2, at 10uM. The settings on record: human, HepG2-A16-CD81EGFP cells; read-out: INHIBITION
On the set-up: test concentration 10 uM, cell line HepG2-A16-CD81EGFP. In kind it is cell-based. The essentials:
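Uninfected HepG2-A16-CD81EGFP cells, 3 × 10^3 per well, 1536-well, plated on prespotted compound at 10 μM final, parasite-free screening media added to match infected plates; puromycin 10 μM positive, DMSO 0.5% negative; run in parallel with 48 h PbLuc assay at 37 °C, 5% CO2; viability by CellTiter-Glo luminescence, normalized to controls.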
Take `CC1CCc2c(c3ccccc3[nH]c2=O)O1` (configuration not stated): the cytotoxicity at 10 µM is -8.41%.
In the case of `O=C1N[C@@H]2CCN(C(=O)C3CCCC3)[C@@H]2C(=O)N1c1ccc(F)cc1` it was -1.1%.
Turning to `CC(=O)OC1CN(c2nc3c(Cl)cccc3s2)C1`, the cytotoxicity at 10 µM is -0.745%.
The figure for `CCN1CCC2(CN(C(C)=O)CC23CCN(C(=O)N(C)C)CC3)C1=O` (configuration not stated) is 4.88%; for `Cc1ccc2c(c1)C1(CCNCC1)CC2N1CCOCC1` (configuration not stated) it is -134%; for `CCc1cnc(NC2CCc3c(ccc(=O)n3C)C2)nc1` (configuration not stated) it is -125%.
For the molecule `CCN(CC)Cc1nc2c(o1)CN(C(=O)c1ccc3ncccc3c1)C2`, the cytotoxicity at 10 µM worked out at 6.01%.
Regarding `CC(=O)N1CCO[C@@H]2CN(C(=O)c3ccc4ccccc4c3)CC[C@@H]2C1`, the cytotoxicity at 10 µM is 1.35%.
Take `COCC1c2nnn(CC3CC3)c2CCN1C(=O)c1cccn1C` (configuration not stated): the cytotoxicity at 10 µM is -133%.
In the case of `CS(=O)(=O)N[C@@H]1CN(Cc2ccccc2)C[C@@H]2CCCO[C@@H]21` it was 2.58%; in that of `O=C(c1cnccn1)N1CCN2C[C@H](OCC3CC3)C[C@H]2C1`, 2.92%; in that of `NC(=O)c1c(NC(=O)C2CCCO2)sc2c1CCc1ccccc1-2` (configuration not stated), 0.794%.
As to `Cc1c(C2CC(=O)Nc3c2cnn3C(C)(C)C)cnn1C` (configuration not stated), the cytotoxicity at 10 µM was -2.89%.
Take `Cn1cc(CN2CC[C@H]3OCC[C@@H](C(=O)N4CCCCO4)[C@@H]3C2)cn1`: the cytotoxicity at 10 µM is -2.1%.
The figure for `CSc1nc2ccsc2c(=O)n1CC(=O)NC1CCCC1` is 0.297%; for `Cc1noc(C)c1-c1cccc(C2CCCNC2)n1` (configuration not stated) it is -12.3%; for `Cc1noc(C)c1-c1nc(NCCN(C)C)ncc1-c1cnccn1` it is -9.03%.
The figure for `Cc1nc(C)c(C(=O)N2CCC(O)(Cn3ccc4ccncc43)CC2)s1` is -21.7%.
Regarding `COCCN1CCCC(CCCc2ccccn2)(C(N)=O)C1` (configuration not stated), the cytotoxicity at 10 µM is -16%.
In the case of `CC(C)COCCC(=O)Nc1cc(-n2nnnc2C2CC2)ccc1F` it was 7.57%; in that of `O=C(NCc1nnc2n1CCC2)c1cccc(Br)c1`, -0.115%; in that of `CC(C)c1nsc(N2CCn3c(nnc3-c3ccccc3)C2)n1`, -13.9%.
As for `CN(C)Cc1ccc(C(N)=O)cc1NC(=O)c1cccc(C#N)c1`, the cytotoxicity at 10 µM was found to be 1.12%.
With `O=S(=O)(NCCCn1cncn1)c1ccc2c(c1)CCC2`, the cytotoxicity at 10 µM is 3.03%.
In the case of `Cc1ccc2cccc(C(=O)NCCOCC3CC3)c2n1` it was -20.3%.
For the molecule `COC(=O)c1cccc(S(=O)(=O)NCC(c2ccco2)N2CCCC2)c1` (configuration not stated), the cytotoxicity at 10 µM is -1.74%.
As to `NC(=O)NC1CCN(Cc2ccc3c(c2)CCC3)CC1`, the cytotoxicity at 10 µM was -3.19%.
In the case of `Cc1nc2n(n1)CC(NCc1ccc(Cl)c3cccnc13)CC2` (configuration not stated) it was -8.81%; in that of `O=C1CN(C(=O)c2cc3ccc(Br)cc3[nH]2)CCN1`, 0.549%; in that of `O=C(CNC(=O)C1CC1)NCc1ccc(Cl)s1`, -3.12%.
With `Cc1sc(-c2ccco2)nc1C(=O)N(CC(N)=O)C1CCCC1`, the cytotoxicity at 10 µM is -2.64%.
In the case of `O=C(NCCN1CCOCC1)c1cc(-c2ccccc2Cl)[nH]n1` it was -4.02%; in that of `Cc1cc(C)n(CC2CCCN2CC(=O)Nc2nnc(C)s2)n1` (configuration not stated), 5.29%.
As to `Cn1c(C(=O)N2CCC(CC(N)=O)CC2)c(Cl)c2ccccc21`, the cytotoxicity at 10 µM was found to be 18.7%.
In the case of `CC(NC(=O)N(C)Cc1ccsc1)c1nncn1C` (configuration not stated) it was -4.02%; in that of `COc1ccc(CC(=O)NCCNS(=O)(=O)c2ccc(C)cc2)cc1`, -143%; in that of `CCOC(=O)N1CCN(C(=O)c2cc(-c3ccccc3F)on2)CC1`, 1.14%.
The figure for `CC(C)OCCC(=O)Nc1c(-c2ccc(F)cc2)ncn1C` is -3.41%; for `Cc1[nH]c(=O)sc1S(=O)(=O)N1CCCC1C(=O)NCc1ccsc1` (configuration not stated) it is 2.78%.
Turning to `Cc1cc(N2CCCCC2Cn2nc(C)cc2C)n2ncnc2n1` (configuration not stated), the cytotoxicity at 10 µM is -1.38%.
In the case of `CC(Sc1n[nH]c(-c2ccc3c(c2)CCC3)n1)C(N)=O` (configuration not stated) it was -0.665%; in that of `CC(C)c1nccn1CCC(=O)N1CCCC1c1cccn1C` (configuration not stated), -6.66%.
The figure for `COC(=O)c1ccc(CNC(C)c2ccc(S(C)(=O)=O)cc2)cc1` (configuration not stated) is 5.21%; for `CCOCCN1CCN(CC(O)c2ccc(C)c(C)c2)CC1` (configuration not stated) it is -6.33%.
In the case of `CN1CC(C(=O)NCCc2ccc(Br)cc2F)CC1=O` (configuration not stated) it was 2.43%; in that of `COCC(=O)N1CCC(Nc2ccnc3ccc(Cl)cc23)CC1`, 5.78%; in that of `Cc1nc2ccccc2n1CCNCc1cccc(O)c1`, -3.89%.
Regarding `CN(CC1CC1)C(=O)Cc1csc(-c2ncccn2)n1`, the cytotoxicity at 10 µM was determined as 4.56%.
As to `COc1ncccc1NC(=O)N1CCC(CN2CCOCC2)CC1`, the cytotoxicity at 10 µM is -6.78%.
In the case of `Cn1cc(CN(Cc2ccccc2)CC(O)c2cccs2)cn1` (configuration not stated), the cytotoxicity at 10 µM was -8.59%.
The figure for `CC(C)Cc1cn(C2CCN(C(C)CCn3cccn3)CC2)nn1` (configuration not stated) is -1.8%; for `COc1ccc(-n2cc(CCO)cn2)cc1C` it is -12.4%.
Regarding `CCN(C)C[C@@H]1CN(Cc2cnc3c(S(C)(=O)=O)cnn3c2)C[C@@H]1CO`, the cytotoxicity at 10 µM is -4.99%.
Regarding `C[C@@H]1CN(C(=O)CCc2cnn(C)c2)CC[C@@]1(O)C1CCOCC1`, the cytotoxicity at 10 µM is -0.872%.
In the case of `CC1(c2ccccc2)CCC(=O)N(CCN2CCCOC2=O)C1` (configuration not stated), the cytotoxicity at 10 µM was -3.99%.
In the case of `COCCCC1(CO)CCCN(Cc2ccc(F)c(OC)c2)C1` (configuration not stated) it was -142%.
In the case of `COCCN1CCN(C(=O)c2ccc(C)cc2F)[C@H]2CS(=O)(=O)C[C@H]21` it was -11.4%; in that of `CCC(CC)n1nc(C)cc1NC(=O)C1CCCO1` (configuration not stated), -0.951%; in that of `COc1cccc(OCc2cc(C(=O)N3CC(O)C3)n[nH]2)c1`, 2.81%.
In the case of `Cc1nn(C)c2ncnc(NCc3nncn3C3CCCCC3)c12` it was -10.2%; in that of `COc1cccc(OC2CN(C(=O)c3c(C)noc3C)C2)c1`, 7.79%.
In the case of `Cc1nc2c(c(=O)n1C)CN(C(=O)C1CCCN(C3CCCC3)C1)C2` (configuration not stated), the cytotoxicity at 10 µM was -8.67%.
The figure for `Cc1cccc(C(C(=O)NCCCc2ccccn2)N(C)C)c1` (configuration not stated) is -7.16%; for `OCC1(O)CCN(Cc2ccc(-c3cc[nH]n3)s2)CC1` it is -135%; for `COc1ccc(OC)c(NC(=O)c2cc3c([nH]c2=O)CCCC3=O)c1` it is -0.607%.
The figure for `COc1ccc(-c2ccccc2CN)c(OC)c1` is 7.35%; for `Cc1ccc(NC2CCN(C(=O)c3sccc3C3CC3)CC2)nn1` it is -4.51%.
Turning to `Cc1nnc2ccc(N3CCN(CCc4ccccn4)CC3)nn12`, the cytotoxicity at 10 µM was -8.76%.
Consider `CC(=O)NCc1ccc(C(=O)N2CCCC2c2c(C)nn(C)c2C)o1` (configuration not stated), for which the cytotoxicity at 10 µM was -11.3%.
In the case of `COC(=O)CNC(=O)c1sc(-c2ccc(Cl)s2)nc1C` it was -5.63%; in that of `Cc1ccc(CCC(=O)N2CCOCC2c2ncon2)c(C)c1` (configuration not stated), -6.76%.
For the molecule `N#Cc1ccc(CS(=O)(=O)NC(=O)COc2ccc3c(c2)CCC3)cc1`, the cytotoxicity at 10 µM amounted to 1.13%.
Regarding `CCn1nc2c(cc1=O)CN(Cc1nc(-c3cccnc3)no1)CC2`, the cytotoxicity at 10 µM was -5.86%.
For the molecule `Fc1ccccc1-c1nc(CNCCn2cccn2)cs1`, the cytotoxicity at 10 µM was -9.53%.
In the case of `c1ncn(CC2CCCCN2Cc2csc(-c3ccsc3)n2)n1` (configuration not stated) it was -2.48%.
As to `Cc1nc(CSCCC(=O)NCc2ccc(N(C)C)cc2)cs1`, the cytotoxicity at 10 µM is -14.2%.
As for `COc1ccccc1CNC(=O)N1CCN(Cc2cc(C)on2)CC1`, the cytotoxicity at 10 µM was -9.07%.
The figure for `COCCOc1cc(C)ccc1NC(=O)N(C)Cc1cnn(C)c1` is -9.5%.
In the case of `CCOc1ccc(C(=O)N2CCCC(n3ccnc3C)C2)cc1OC` (configuration not stated), the cytotoxicity at 10 µM was -6.7%.
The figure for `COCCc1noc(CN2CC(n3nc(C)cc3C)C2)n1` is -1.76%.
Take `CCN(Cc1ccc(F)c(F)c1)Cc1nc2c(cnn2C)c(=O)[nH]1`: the cytotoxicity at 10 µM is -4.18%.
The figure for `CCn1cc(CN2CCCN(C(=O)c3ccccc3C)CC2)cn1` is -5.65%; for `COc1c(C2CCCN2C(=O)c2ccc(N(C)C)nn2)c(C)nn1C` (configuration not stated) it is -13.7%.
For `Cc1nc2ccccc2nc1CN1CCCC(Cn2cncn2)C1` (configuration not stated), the cytotoxicity at 10 µM was -4.57%.
For the molecule `O=C(c1ccccn1)N1CCCN(Cc2nnc(C3CC3)o2)CC1`, the cytotoxicity at 10 µM is 5.25%.
The figure for `CC(C)(C)c1cn2nc(N3CCCCC3Cn3cncn3)sc2n1` (configuration not stated) is -4.61%.
With `COCCNC(=O)[C@H]1C[C@@H]2CCN(c3ncccn3)C[C@H]2O1`, the cytotoxicity at 10 µM was -17.1%.
As for `Cc1occc1C(=O)N1CCC2(CCCN(Cc3nccs3)C2)C1` (configuration not stated), the cytotoxicity at 10 µM was -3.32%.
`Fc1ccc(COCC2CCN(Cc3ccccn3)CC2)cc1`: the cytotoxicity at 10 µM was -2.67%.
As to `Cc1nc(CO[C@@H]2CN(Cc3nccs3)[C@@H]3COC[C@@H]32)cs1`, the cytotoxicity at 10 µM is -3.03%.
On to `Cc1ccc2c(c1)C(N(C)C)CC21CCN(CCO)CC1` (configuration not stated), for which the cytotoxicity at 10 µM amounted to 3.62%.
As to `O=C(c1ccccn1)N1CCC2(CC1)C(=O)Nc1ccccc12`, the cytotoxicity at 10 µM was -145%.
Consider `Clc1ccccc1OCCc1cc(C2CCNC2)n[nH]1` (configuration not stated), for which the cytotoxicity at 10 µM is -32.9%.
`CN(C)CCN1CCO[C@H]2CN(Cc3cnn(C)c3)C[C@H]21`: the cytotoxicity at 10 µM worked out at 1.82%.
The figure for `O=C1Nc2ccccc2C12CCN(Cc1nccs1)CC2` is -0.243%; for `c1ccc(N2CCC3(CCCN(c4ncccn4)C3)C2)nc1` (configuration not stated) it is -133%; for `Cc1noc(C)c1CN1C(=O)[C@@H]2CC[C@H]1CN(Cc1cscn1)C2` it is 0.854%.
